# High-throughput results deposited in PubChem by The Scripps Research Institute Molecular Screening Center.
# OX1R antag-1: OX1R (HCRTR1) antagonists, primary screen, fluorescence, CHO/OX1R cells, Fluo-8 calcium, orexin A. inhibition, % at 5 µM. AID 434989, 2010. hit rate 0.43% among 330,000. Fluo-8 calcium fluorescence;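 active means inhibition above its plate's threshold, mean inhibition of all tested compounds on the plate plus 3 SD, cut at about 37% in these data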;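 further: 0% = orexin A challenge wells and 100% = SB-334867-A antagonist wells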
# Target sequence (O43613 whole entry, looked up): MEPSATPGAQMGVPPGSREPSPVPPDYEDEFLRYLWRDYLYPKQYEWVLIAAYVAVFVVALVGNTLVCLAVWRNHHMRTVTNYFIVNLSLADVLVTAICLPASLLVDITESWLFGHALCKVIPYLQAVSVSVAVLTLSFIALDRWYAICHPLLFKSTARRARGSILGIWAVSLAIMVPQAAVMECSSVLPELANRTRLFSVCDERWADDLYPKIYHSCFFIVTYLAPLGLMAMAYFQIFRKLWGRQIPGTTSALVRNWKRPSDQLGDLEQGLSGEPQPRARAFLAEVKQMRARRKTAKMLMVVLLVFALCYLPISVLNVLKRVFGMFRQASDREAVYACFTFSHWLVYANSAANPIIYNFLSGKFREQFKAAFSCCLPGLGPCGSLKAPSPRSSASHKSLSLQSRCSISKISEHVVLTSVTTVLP
# GalR3 antagonist: GalR3 antagonists in HEK293 cells, primary screen, cell-based, fluorescence readout. Galanin receptor type 3 (Homo sapiens), O60755. inhibition, % at 3 µM. AID 651719, 2012. HEK293 GalR3-CNG cAMP membrane potential fluorescence; galR3 body fused to GalR1 C-terminus. hit rate 0.44% among 360,000;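 active means inhibition above the screen-wide average plus 3 SD, cut at about 13% in these data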;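 further: forskolin and galanin both at EC90 stimulate the cells; cAMP rise reported by CNG channel membrane potential dye signal; 0% = forskolin plus galanin with DMSO and 100% = forskolin alone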
# Target sequence (O60755 1-299 limits assumed): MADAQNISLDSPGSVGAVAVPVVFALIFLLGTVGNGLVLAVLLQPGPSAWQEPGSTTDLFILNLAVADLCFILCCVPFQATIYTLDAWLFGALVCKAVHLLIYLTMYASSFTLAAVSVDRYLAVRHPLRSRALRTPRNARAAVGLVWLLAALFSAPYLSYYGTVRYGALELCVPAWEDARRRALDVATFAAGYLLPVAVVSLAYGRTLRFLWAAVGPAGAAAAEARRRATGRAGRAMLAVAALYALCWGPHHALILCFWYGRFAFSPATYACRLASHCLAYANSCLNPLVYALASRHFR
# TAAR1 agonist: human TAAR1 agonists, primary screen, Fluo-8 calcium fluorescence, CHO RD-HGA16 cells. Trace amine-associated receptor 1 (Homo sapiens), Q96RJ0. vehicle wells 0%, saturating PEA agonist 100%. activation, % at 3 µM. hit rate 0.99% among 360,000;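 active means activation above the mean activation of all test compounds in the run plus 3 SD, cut at about 38% in these data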
#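 System: CHO RD-HGA16 cells carrying human TAAR1 plus Gα16; Incubation: 17-24 h seeding, 75 min 37 °C dye, 30 min RT; Measured by: Fluo-8 fluorescence, 5 s baseline then 140 s kinetic read; Control set: DMSO and PEA EC100; Replication: single well for each compound.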
# TAAR1 antagonist: human TAAR1 antagonists, primary screen, Fluo-8 calcium fluorescence, CHO RD-HGA16 cells; hit rate 1.5% among 360,000; antagonist; inhibition, % at 3 µM;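 active means inhibition above a per-plate cutoff, the mean inhibition of test compounds on that plate plus 3 SD, cut at about 49% in these data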;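 further: 0% = DMSO plus EC80 beta-PEA response and 100% = DMSO alone without agonist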
#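 Assay system: CHO-derived RD-HGA16 cells stably expressing human TAAR1 plus Gα16. Timing: 140 s kinetic read after compound, 140 s after agonist. Technique: kinetic Fluo-8 calcium fluorescence measurement. Measure: % inhibition of agonist calcium response.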
# OX1R antag-2: antagonists of human orexin 1 receptor (OX1R); OX1R-expressing cells, FRET antagonist read-out; inhibition, % at 6.6 µM; hit rate 1.8% among 330,000; AID 485270, 2010; in the data active means inhibition mostly above about 38%, no sharp cut-off; inactive means mostly below about 40%;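 further: 0% = agonist challenge alone and 100% = reference antagonist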
# CHO parental Ca: ATP-evoked calcium signal inhibitors, parental CHO, primary screen, counter-screen for OX1R antagonist project, cell-based, fluorescence, Fluo-8 calcium dye. hit rate 0.63% among 330,000. parental CHO-K1, ATP-induced calcium, Fluo-8 fluorescence. inhibition, % at 5.6 µM;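 active means inhibition above that plate's mean sample inhibition plus 3 SD, cut at about 26% in these data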;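 further: 0% = ATP-challenged DMSO wells and 100% = DMSO wells without ATP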
#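 Measured by: calcium-sensitive Fluo-8 fluorescence / Test system: CHO parental line / Controls: ATP-challenged DMSO wells low, unchallenged DMSO wells high / Measure: % inhibition / Compound: single nominal dose of 5.6 µM per compound / Replicates: single well per compound, no replicates / Reagent: ATP as calcium-mobilizing challenge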
# OX1R Ca confirm: OX1R (HCRTR1) antagonists, confirmation, fluorescence, CHO/OX1R cells, Fluo-8 calcium, orexin A; shares compounds with OX1R antag-1; orexin A calcium Fluo-8 fluorescence; inhibition, % at 5 µM; hit rate 38% among 1,100; AID 492963, 2010; in the data active means inhibition above about 29%;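 further: 0% = agonist challenge alone and 100% = reference antagonist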
# CHO Ca triplic: ATP-evoked calcium inhibition in parental CHO, counter-screen for OX1R antagonist project, cell-based, fluorescence, CHO-K1, triplicate | ATP-induced calcium, Fluo-8 fluorescence | inhibition, % at 5.6 µM | shares compounds with OX1R antag-1 | hit rate 9.3% among 1,100;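 active means inhibition above a per-plate limit, the mean inhibition of that plate's test compounds plus 3 SD, cut at about 25% in these data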;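 further: 0% = ATP challenge with DMSO and 100% = DMSO without ATP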
# OX1R HTRF confirm: OX1R (HCRTR1) antagonists, confirmation, cell-based, HTRF. shares compounds with OX1R antag-2. OX1R-expressing cells, HTRF antagonist assay. inhibition, % at 6.6 µM. hit rate 49% among 1,800. AID 492964, 2010; in the data active means inhibition above about 55%;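 further: CHO cells expressing OX1R stimulated with orexin A at about EC80; 0% = agonist challenge alone and 100% = reference antagonist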
# CHO-K1 HTRF cnt: signal inhibition in parental CHO-K1 cells, counter-screen for OX1R antagonist project, cell-based, HTRF; shares compounds with OX1R antag-2; HTRF counterscreen; hit rate 48% among 1,800; inhibition, % at 6.6 µM; AID 493232, 2011; in the data active means inhibition above about 17%;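 further: 0% = agonist challenge with vehicle and 100% = vehicle alone without agonist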
# * = called active by the depositor; nt = not tested or not shown. The list is not random: actives were taken first. Their share in the collection is about 4.2%.
SMILES,OX1R antag-1,GalR3 antagonist,TAAR1 agonist,TAAR1 antagonist,OX1R antag-2,CHO parental Ca,OX1R Ca confirm,CHO Ca triplic,OX1R HTRF confirm,CHO-K1 HTRF cnt
O=C(NC1CCN(Cc2ccccc2)CC1)c1ccccc1OCc1ccccc1,-37,-10,-2,-13,5,-13,nt,nt,nt,nt
COc1ccc(C(=O)OCC(=O)NC(=O)NC2CCCC2)cc1[N+](=O)[O-],-10,-5,3,4,7,-6,nt,nt,nt,nt
O=C(c1cc(Cl)ccc1Cl)N1CCc2ccccc21,-109,-7,-4,-17,15,-15,nt,nt,nt,nt
Cc1ccc(/C=N/NC(=O)c2cccs2)cc1[N+](=O)[O-],30,2,3,19,109*,-25,15,3,92*,15
CN(C)CCNC(=O)Cc1ncc(C(F)(F)F)cc1Cl,-6,-6,1,-6,15,1,nt,nt,nt,nt
CC(C)n1c(=O)[nH][nH]c1=S,39*,-4,2,-13,63*,11,55*,4,79*,12
COc1cc(Cl)c(C)cc1Nc1ncccn1,25,-9,9,-24,82*,-2,24,-4,74*,8
O=C(Nc1cccc(Cl)c1)Nc1ccnc(-c2cccnc2)n1,41*,-1,20,55*,67*,6,28,1,69*,7
COc1ccc2cc(C(=O)/C=C/c3cc(OC)c(O)c(OC)c3)ccc2c1,35,1,21,23,62*,-15,49*,-1,75*,-9
COC(=O)C(C(C)=O)C1=C/C(=N\S(=O)(=O)c2ccc(C)cc2)c2ccccc2C1=O (configuration not stated),97*,nt,nt,nt,106*,-9,50*,-12,94*,1
CCOc1ccccc1C(=O)Nc1cc(=O)n(C)c(=O)n1C,-11,0,0,12,17,-1,nt,nt,nt,nt
COCCN(C(=O)Cc1cccs1)C(C(=O)NCc1ccc(OC)cc1)c1ccc(C)cc1 (configuration not stated),-4,2,14,28,7,-14,nt,nt,nt,nt
Cc1nc2c(ccc3nc(NC(=O)Cc4cccc5ccccc45)sc32)s1,56*,3,-1,3,90*,-2,64*,-19,90*,5
O=C(N/N=C/c1ccc(OC(=O)c2ccccc2)cc1)c1cccc(O)c1,-23,-5,8,47,-1,-1,nt,nt,nt,nt
Cn1c(CNc2nc(-c3ccccc3)cs2)nnc1SCC(=O)N1CCc2ccccc21,47*,-1,3,0,80*,-14,22,-11,55,2
O=C1NCC(c2ccccc2)C1C(=O)N/N=C\c1ccc(-c2cccc(Cl)c2Cl)o1 (configuration not stated),87*,-3,18,28,101*,-6,69*,2,87*,0
O=C(Nc1sc2c(c1C(=O)NCC1CCCO1)CCCC2)c1cccs1 (configuration not stated),48*,-2,7,33,40*,15,-4,-11,45,9
COc1cccc(C(=O)Nc2nnc(S(=O)(=O)Nc3cccc(C)c3)s2)c1,36,nt,1,0,89*,2,41*,2,75*,2
CCn1c(SCC(=O)Nc2nc(-c3ccccc3)cs2)nnc1-c1ccccc1O,79*,-7,24,39,86*,0,-8,-20,86*,-11
Cc1nnc(Sc2cc(NCCO)c([N+](=O)[O-])c3nonc23)s1,nt,7,-1,-5,nt,nt,nt,nt,nt,nt
C=C(C)C(COc1c2occc2cc2ccc(=O)oc12)OC(C)(C)C(O)COc1c2occc2cc2ccc(=O)oc12 (configuration not stated),61*,-1,16,58*,84*,-24,39*,-5,88*,-1
COC(=O)c1ccc(CN2CCc3ccccc32)cc1,-19,-8,6,1,5,-4,nt,nt,nt,nt
CCS(=O)(=O)CCSc1nc2ccccc2s1,-16,0,1,17,14,-15,nt,nt,nt,nt
CNc1oc(-c2ccccc2Cl)nc1C#N,-3,2,3,-4,20,-4,nt,nt,nt,nt
COc1cccc(NC(=O)c2oc3ccccc3c2NC(=O)c2ccc3c(c2)OCO3)c1,18,-3,4,27,10,-1,nt,nt,nt,nt
SMILES,OX1R antag-1,GalR3 antagonist,TAAR1 agonist,TAAR1 antagonist,OX1R antag-2,CHO parental Ca,OX1R Ca confirm,CHO Ca triplic,OX1R HTRF confirm,CHO-K1 HTRF cnt
c1ccc(Cn2nnnc2C(c2cccs2)N2CCCCCC2)cc1 (configuration not stated),38,2,18,48,9,4,-15,-13,nt,nt
NC(=O)c1c(NC(=O)c2cc3ccccc3o2)sc2c1CCC2,22,-1,3,9,106*,-8,5,9,85*,14
O=C(O)c1ccc(-c2ccc(/C=C3\NC(=O)N(Cc4ccc(Cl)cc4)C3=O)o2)cc1,nt,7,0,-25,nt,nt,nt,nt,nt,nt
COc1cccc(CN(Cc2ccco2)S(=O)(=O)c2ccc(S(=O)(=O)NCc3ccccc3)cc2)c1OC,70*,-5,16,28,60*,-2,40*,-4,84*,-13
CC(CNC(=O)CN1C(=O)c2cccnc2Oc2ccc(Cl)cc21)c1ccccc1 (configuration not stated),-11,-6,4,5,19,-13,nt,nt,nt,nt
Cc1ccc([C@@H]2CC=C(C(=O)O)[C@H](c3cccc(Cl)c3)N2S(=O)(=O)c2ccccc2C)cc1,81*,-6,2,38,86*,2,48*,-1,89*,4
COc1ccc(CC(=O)OCc2cc3ccc(C)cc3[nH]c2=O)cc1,-25,-3,5,10,11,-13,nt,nt,nt,nt
COCCNc1ccc(S(=O)(=O)N2CCCC2)cc1[N+](=O)[O-],-20,-6,5,7,36,-23,nt,nt,nt,nt
